CHOP UPR activ: activators of apoptotic CHOP UPR arm, primary screen, cell-based, CHO-CHOP luciferase reporter, luminescence, uHTS; UPR activation; percent of tunicamycin response over DMSO baseline; activation, % at 10 µM; actives 0.34% (n = 330,000); AID 449763, 2010;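 active = at 10 µM dose, activation of 40% or more, normalized to positive control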;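 note: 100% = tunicamycin at 10 µg/mL and 0% = DMSO alone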
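Dosing – one dose, 10 µM in 0.5% DMSO · System – CHO-CHOP cells, stable luciferase reporter of PERK-eIF2a-CHOP signalling · Input – 500 cells/well · Control set – tunicamycin 10 µg/mL final as positive, DMSO-only wells as negative · Timing – 6 h compound treatment, 37 °C · Measure – % activation vs tunicamycin · Technique – luminescence read with Steady-Glo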
TIM10 inh: growth inhibitors of isogenic TIM10 control yeast, primary screen, counter-screen for tim10-1 yeast inhibitor project, luminescence, uHTS; S. cerevisiae TIM10 strain growth, BacTiter-Glo luminescence, 24 h; inhibition, % at 10 µM; AID 463195, 2010; actives 1.4% (n = 330,000);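 active = inhibition of 40% or more at the single tested concentration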;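 note: wild-type TIM10 isogenic control strain grown at permissive 25 °C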
UPR XBP1 act: activators of adaptive XBP1 UPR arm, primary screen, cell-based, CHO-XBP1 luciferase reporter, luminescence, uHTS | IRE1-XBP1 UPR activation; percent of tunicamycin response, DMSO as zero | activation, % at 20 µM | actives 0.33% (n = 330,000);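 active = versus positive control, 20 µM dose yields 30% or more activation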;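 note: 100% = tunicamycin at 10 µg/mL and 0% = DMSO only wells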
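Assay system: IRE1-XBP1 luciferase reporter CHO line. Input: 1000 cells/well. Buffer or medium: F12 with 10% serum. Doses: 20 µM, 1% DMSO. Times: overnight seeding at 37 °C, 6 h compound treatment at 37 °C. Technique: Steady-Glo luciferase glow luminescence, 10 min after reagent addition.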
tim10-1 inh: growth inhibitors of tim10-1 mutant yeast, primary screen, luminescence, uHTS. inhibition, % at 20 µM. actives 2.2% (n = 330,000). S. cerevisiae tim10-1 ts strain growth, BacTiter-Glo, 24 h;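 active = inhibition of at least 40%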;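 note: mutant grown at 25 °C; 0% = DMSO wells with yeast and 100% = wells holding no yeast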
tim23-1 inh: growth inhibitors of tim23-1 mutant yeast, primary screen, luminescence, uHTS; S. cerevisiae tim23-1 growth, BacTiter-Glo luminescence, 24 h; inhibition, % at 20 µM; actives 1.3% (n = 330,000); AID 463212, 2010;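 active = growth inhibition of the mutant yeast at or above 50%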;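 note: temperature-sensitive mutant grown at 25 °C; plate controls were DMSO-treated mutant yeast for no effect and medium wells lacking yeast for full effect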
tim23-1 confirm: tim23-1 mutant yeast growth inhibitors, confirmation, luminescence, single concentration. shares compounds with tim23-1 inh. S. cerevisiae tim23-1 growth, BacTiter-Glo luminescence, 24 h. inhibition, % at 20 µM. actives 83% (n = 4,400). AID 463218, 2010;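 active = inhibition above about 39% in either of two replicate wells at 20 µM, limit read from the data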;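 note: temperature-sensitive tim23-1 mutant grown at 25 °C; 0% = DMSO wells with yeast and 100% = medium wells without yeast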
Numbers without * were called inactive. Hits are enriched below; roughly 3.9% of the tested compounds scored in any of these assays.

`CC1(C)OC(c2ccccc2)=C/C(=C/C=C2C(=O)NC(=S)NC2=O)O1` gave CHOP UPR activ 0, TIM10 inh 21, UPR XBP1 act -1, tim10-1 inh 25, tim23-1 inh 57* and tim23-1 confirm 63*.
Screening OCCCCO returned CHOP UPR activ 4, TIM10 inh 5, UPR XBP1 act 0, tim10-1 inh 6 and tim23-1 inh 7.
COc1ccc2c(c1)c(C(=O)C(C)N1CCCCC1)c(C)n2C (configuration not stated) was read as CHOP UPR activ 0, TIM10 inh -6, UPR XBP1 act -3, tim10-1 inh 21 and tim23-1 inh -9.
`C[N+](C)(C)CC(=O)O` gave CHOP UPR activ 0, TIM10 inh 2, UPR XBP1 act -6, tim10-1 inh -9 and tim23-1 inh -16.
`COC(=O)C1=C(c2ccc(-c3ccccc3)c(F)c2)C[C@@H]2CC[C@H]1N2C(=O)NCc1ccco1` gave CHOP UPR activ -2, TIM10 inh 4, UPR XBP1 act 0, tim10-1 inh 15 and tim23-1 inh 28.
`O=c1c2ccccc2nc(/C=C/c2ccc(O)cc2)n1-c1ccccc1O` gave CHOP UPR activ 3, TIM10 inh 4, UPR XBP1 act 0, tim10-1 inh 14 and tim23-1 inh 31.
O=S(=O)(NC1CCCCCCC1)OCC(Cl)(Cl)Cl was read as CHOP UPR activ -1, TIM10 inh 26, UPR XBP1 act 1, tim10-1 inh 27, tim23-1 inh 50* and tim23-1 confirm 59*.
For COC1=CC(=O)[C@]2(C=C1OC)OC[C@@H]1Oc3c(ccc4c3C=CC(C)(C)O4)C(=O)[C@@H]12 the results were CHOP UPR activ 3, TIM10 inh 1, UPR XBP1 act 0, tim10-1 inh -8 and tim23-1 inh -4.
`O=c1cccc2n1C[C@@H]1C[C@@H]2CN(CC(O)c2ccc([N+](=O)[O-])cc2)C1` (some centres not stated) gave CHOP UPR activ 2, TIM10 inh -1, UPR XBP1 act -4, tim10-1 inh -5 and tim23-1 inh -7.
For CN1CCc2cc3c(c4c2C1Cc1ccccc1-4)OCO3 (configuration not stated) the results were CHOP UPR activ 2, TIM10 inh 28, UPR XBP1 act -3, tim10-1 inh 33, tim23-1 inh 67* and tim23-1 confirm 67*.
`ClCC(Br)CBr` (configuration not stated) gave CHOP UPR activ 3, TIM10 inh 5, UPR XBP1 act -1, tim10-1 inh 5 and tim23-1 inh -1.
Screening COc1cc(-n2c(=S)[nH]c3ccccc3c2=O)c(Cl)cc1Cl returned CHOP UPR activ 1, TIM10 inh 23, UPR XBP1 act -2, tim10-1 inh 25, tim23-1 inh 52* and tim23-1 confirm 38.
`C/C=C(\C)C(=O)OC1C(C)=C2C(C1OC(=O)CCCCC)C(C)(OC(C)=O)CC(OC(=O)CCC)C1(O)C2OC(=O)C1(C)O` (configuration not stated) gave CHOP UPR activ 22, TIM10 inh 14, UPR XBP1 act 61*, tim10-1 inh 30 and tim23-1 inh 31.
Screening Cc1ccccc1-n1c(/C=C/c2ccccn2)nc2ccccc2c1=O returned CHOP UPR activ 3, TIM10 inh 7, UPR XBP1 act -1, tim10-1 inh 34, tim23-1 inh 52* and tim23-1 confirm 43*.
For CC[C@H](C)[C@@H]1O[C@@]2(C=CC1C)CC1C[C@@H](CC=C(C)C(O[C@H]3CC(OC)C(O[C@H]4CC(OC)C(O)C(C)O4)C(C)O3)C(C)C=CC=C3CO[C@@H]4C(O)C(C)=C[C@@H](C(=O)O1)[C@]34O)O2 (some centres not stated) the results were CHOP UPR activ 36, TIM10 inh -4, UPR XBP1 act 50*, tim10-1 inh 30 and tim23-1 inh 19.
COP(=O)(OC)/C(C=O)=N/Nc1ccc([N+](=O)[O-])cc1 was read as CHOP UPR activ -1, TIM10 inh 10, UPR XBP1 act -4, tim10-1 inh 9, tim23-1 inh 52* and tim23-1 confirm 50*.
`CCCCn1c(O)c(/C(C)=N/NC(=O)Nc2ccccc2)c(=O)[nH]c1=O` gave CHOP UPR activ 1, TIM10 inh -1, UPR XBP1 act -2, tim10-1 inh 2 and tim23-1 inh -4.
For CCN(CC)C(=O)c1ccc(NC(=O)CNC(C)c2cccc3ccccc23)cc1 (configuration not stated) the results were CHOP UPR activ 2, TIM10 inh 9, UPR XBP1 act -4, tim10-1 inh 15 and tim23-1 inh 24.
CCCCn1c(NC(=O)c2ccc(Br)o2)c(C(=O)OCC)c2nc3ccccc3nc21 was read as CHOP UPR activ 7, TIM10 inh 29, UPR XBP1 act 62*, tim10-1 inh 37 and tim23-1 inh 24.
O=c1c2ccccc2nc(/C=C/c2ccccc2)n1-c1ccccc1O was read as CHOP UPR activ 0, TIM10 inh 18, UPR XBP1 act 4, tim10-1 inh 25, tim23-1 inh 51* and tim23-1 confirm 44*.
